Here are results for 19 compounds from ChEMBL document CHEMBL1150307, “Design, synthesis and evaluation of novel sulfonyl pyrrolidine derivatives as matrix metalloproteinase inhibitors” (Bioorg Med Chem, 2008).

Each structure is given as a SMILES string.

By IC50 is commonly meant the concentration needed to halve the response being measured.

For test [1], the target named is 72 kDa type IV collagenase (Homo sapiens, UniProt P08253). Nature of the test: Inhibition of MMP2. The method in brief: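 Run in borate buffer (50 mM, pH 8.5) with succinylated gelatin as substrate. Enzyme and inhibitor were preincubated 30 min at 37 °C, then substrate was added for 60 min at 37 °C. Picrylsulfonic acid (0.03%) was added for 20 min at room temperature. Absorbance was read at 450 nm, and % inhibition was calculated against uninhibited and blank wells.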

In a further test the target is Aminopeptidase N (Homo sapiens, UniProt P15144). Briefly: Inhibition of aminopeptidase N. The gist of the method:
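Enzyme and inhibitor were preincubated in sodium phosphate buffer (50 mM, pH 7.2) for 30 min at 37 °C. L-leucine p-nitroanilide was then added and incubated a further 60 min at 37 °C. Absorbance at 405 nm was used to calculate inhibition rates.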

Chain of Aminopeptidase N (P15144 whole entry): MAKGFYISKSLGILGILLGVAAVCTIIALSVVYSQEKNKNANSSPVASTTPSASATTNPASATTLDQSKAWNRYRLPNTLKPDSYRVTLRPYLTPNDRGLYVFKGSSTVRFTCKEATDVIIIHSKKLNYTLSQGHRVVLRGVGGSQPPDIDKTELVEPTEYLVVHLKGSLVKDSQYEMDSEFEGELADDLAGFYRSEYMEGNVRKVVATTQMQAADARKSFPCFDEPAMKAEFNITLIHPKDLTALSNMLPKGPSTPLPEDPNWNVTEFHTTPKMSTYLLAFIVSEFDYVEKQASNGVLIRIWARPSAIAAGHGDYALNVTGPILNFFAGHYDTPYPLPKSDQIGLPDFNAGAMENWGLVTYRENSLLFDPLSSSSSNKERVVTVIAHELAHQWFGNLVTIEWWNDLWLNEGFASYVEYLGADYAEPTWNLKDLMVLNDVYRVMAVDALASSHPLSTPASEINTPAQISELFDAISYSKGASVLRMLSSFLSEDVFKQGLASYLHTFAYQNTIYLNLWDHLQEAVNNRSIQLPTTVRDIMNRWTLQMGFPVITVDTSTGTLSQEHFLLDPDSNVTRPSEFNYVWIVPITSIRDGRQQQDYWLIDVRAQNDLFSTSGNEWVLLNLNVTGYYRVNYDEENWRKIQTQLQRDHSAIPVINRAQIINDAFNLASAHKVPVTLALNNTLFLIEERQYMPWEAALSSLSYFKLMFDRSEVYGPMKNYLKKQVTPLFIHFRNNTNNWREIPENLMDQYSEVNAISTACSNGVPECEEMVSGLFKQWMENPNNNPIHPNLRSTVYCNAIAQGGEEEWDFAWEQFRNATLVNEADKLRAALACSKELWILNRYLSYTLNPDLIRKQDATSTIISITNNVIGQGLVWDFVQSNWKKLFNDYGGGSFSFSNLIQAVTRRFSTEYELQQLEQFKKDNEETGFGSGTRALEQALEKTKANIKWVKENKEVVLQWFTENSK
Chain of 72 kDa type IV collagenase (P08253 whole entry): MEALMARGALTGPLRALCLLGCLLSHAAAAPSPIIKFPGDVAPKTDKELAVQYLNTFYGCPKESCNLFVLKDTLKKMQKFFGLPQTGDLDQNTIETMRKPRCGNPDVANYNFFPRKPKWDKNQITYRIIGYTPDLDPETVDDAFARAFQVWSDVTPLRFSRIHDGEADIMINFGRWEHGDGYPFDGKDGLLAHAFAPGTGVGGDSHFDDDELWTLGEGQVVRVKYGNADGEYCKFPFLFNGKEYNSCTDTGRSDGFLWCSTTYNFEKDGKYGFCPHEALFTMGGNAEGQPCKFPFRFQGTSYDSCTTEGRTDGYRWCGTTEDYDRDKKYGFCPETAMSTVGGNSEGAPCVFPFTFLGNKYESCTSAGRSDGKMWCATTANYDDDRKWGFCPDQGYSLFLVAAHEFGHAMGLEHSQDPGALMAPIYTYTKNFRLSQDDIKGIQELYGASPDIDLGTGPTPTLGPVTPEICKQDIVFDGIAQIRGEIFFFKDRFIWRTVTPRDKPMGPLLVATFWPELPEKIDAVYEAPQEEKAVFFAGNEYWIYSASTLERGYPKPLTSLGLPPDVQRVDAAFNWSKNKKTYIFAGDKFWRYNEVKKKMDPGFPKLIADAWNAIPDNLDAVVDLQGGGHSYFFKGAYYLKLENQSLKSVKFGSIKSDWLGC

For `COC(=O)[C@@H]1CC2(CN1S(=O)(=O)c1ccc(C)cc1)OCCCCO2`, the concentration for half-maximal inhibition (IC50) in test [1] was determined as 0.3 µM; at Aminopeptidase N it was 124 µM.

For `COC(=O)[C@@H]1CC(=O)CN1S(=O)(=O)c1ccc(C)cc1`, the IC50 was 0.4 µM in test [1] and 54.9 µM against Aminopeptidase N.

Consider `COc1ccc(/C=C/C(=O)N2C[C@@H](NC(=O)c3cccnc3)C[C@H]2C(=O)NO)cc1OC`, for which the IC50 was found to be 0.009 µM in test [1] and 142 µM against Aminopeptidase N.

In the case of `COC(=O)[C@@H]1C[C@@H](O)CN1S(C)(=O)=O` (relative stereo), the half-inhibitory concentration (IC50) in test [1] was 7.1 µM; against Aminopeptidase N, 41.6 µM.

As for `Cc1ccc(S(=O)(=O)N2CC3(C[C@H]2C(=O)NO)OCCCO3)cc1`, the half-maximal inhibitory concentration (IC50) in test [1] is 0.006 µM; at Aminopeptidase N it was 61.8 µM.

On to `COC(=O)[C@@H]1C[C@@H](O)CN1S(=O)(=O)c1ccc(C)cc1` (relative stereo), for which the IC50 in test [1] came to 0.1 µM; against Aminopeptidase N, 38.4 µM.

As for `COC(=O)[C@@H]1CC(=O)CN1S(C)(=O)=O`, the half-inhibitory concentration (IC50) in test [1] worked out at 9.5 µM; against Aminopeptidase N it was 92.6 µM.

For the compound `COC(=O)[C@@H]1CC(=O)CN1S(=O)(=O)c1ccccc1`, the IC50 in test [1] was 2 µM; on Aminopeptidase N, 75.8 µM.

Take `COC(=O)[C@@H]1CC2(CN1S(=O)(=O)c1ccccc1)OCCCCO2`: the results for the half-inhibitory concentration (IC50) (in test [1]; against Aminopeptidase N) were 1.5 µM and 135 µM, respectively.

With `O=C(NO)[C@@H]1CC2(CN1S(=O)(=O)c1ccccc1)OCCCCO2`, the IC50 was 0.012 µM in test [1] and 107 µM on Aminopeptidase N.

For `COC(=O)[C@@H]1CC2(CN1S(=O)(=O)c1ccccc1)OCCO2`, the IC50 stood at 0.2 µM in test [1] and 151 µM against Aminopeptidase N.

For the compound `Cc1ccc(S(=O)(=O)N2CC3(C[C@H]2C(=O)NO)OCCCCO3)cc1`, the half-maximal inhibitory concentration (IC50) was found to be 0.008 µM in test [1] and 73.2 µM against Aminopeptidase N.

For `Cc1ccc(S(=O)(=O)N2CC3(C[C@H]2C(=O)NO)OCCO3)cc1`, the figures for the concentration for half-maximal inhibition (IC50) (in test [1]; on Aminopeptidase N) were 0.003 µM and 48.5 µM, respectively.

Turning to `COC(=O)[C@@H]1CC2(CN1S(=O)(=O)c1ccc(C)cc1)OCCCO2`, the concentration for half-maximal inhibition (IC50) in test [1] amounted to 0.2 µM; on Aminopeptidase N, 174 µM.

As to `O=C(NO)[C@@H]1CC2(CN1S(=O)(=O)c1ccccc1)OCCCO2`, the half-inhibitory concentration (IC50) in test [1] was determined as 0.011 µM; on Aminopeptidase N it was 82.7 µM.

Turning to `COC(=O)[C@@H]1CC2(CN1S(=O)(=O)c1ccccc1)OCCCO2`, the IC50 in test [1] worked out at 1.1 µM; against Aminopeptidase N, 168 µM.

On to `COC(=O)[C@@H]1CC2(CN1S(=O)(=O)c1ccc(C)cc1)OCCO2`, for which the IC50 in test [1] worked out at 0.1 µM; at Aminopeptidase N, 156 µM.

As to `O=C(NO)[C@@H]1CC2(CN1S(=O)(=O)c1ccccc1)OCCO2`, the IC50 in test [1] is 0.008 µM; against Aminopeptidase N it was 57.8 µM.

Turning to `COC(=O)[C@@H]1C[C@@H](O)CN1S(=O)(=O)c1ccccc1` (relative stereo), the half-inhibitory concentration (IC50) in test [1] turned out to be 0.8 µM; on Aminopeptidase N, 53.8 µM.
